# Measurements reported in ChEMBL document CHEMBL1127741, “4-[(Alkylamino)methyl]furo[3,2-c]pyridines: a new series of selective kappa-receptor agonists” (J Med Chem, 1994).
# System: Mus musculus
# Assay: Antinociceptive activity was measured using the mouse acetylcholine-induced abdominal constriction test following subcutaneous administration of the compound
# Assay type: functional
# Conditions: Abdomen, sc
# Outline: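 Male/female not stated; mice dosed subcutaneously, then challenged with acetylcholine to provoke abdominal constrictions. Inhibition of constrictions scored, and an ED50 (mg/kg, sc) derived for each compound.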
row,Compound,ED50 [µg/kg]
1,O=C(Cc1ccc(Cl)c(Cl)c1)N1CCc2c(O)cccc2C1CN1CCC(O)C1 (stereo unspecified),84
2,"O=C(Cc1ccc(Cl)c(Cl)c1)N1CCc2occc2C1CN1CC[C@H](O)C1 (single isomer, unassigned)",1
3,O=C(Cc1ccc(Cl)c(Cl)c1)N1CCC2(CC1CN1CCCC1)OCCO2 (stereo unspecified),1
4,O=C(Cc1ccc(Cl)c(Cl)c1)N1CCc2occc2C1CN1CCC(O)C1 (stereo unspecified),2
5,O=C(Cc1ccc(Cl)c(Cl)c1)N1CCc2c(O)cccc2C1CN1CCCC1 (stereo unspecified),3
6,O=C(Cc1ccc(Cl)c(Cl)c1)N1CCc2occc2[C@@H]1CN1CC[C@H](O)C1,1.5
7,Cc1cc2c(o1)CCN(C(=O)Cc1ccc(Cl)c(Cl)c1)C2CN1CCC(O)C1 (stereo unspecified),12
8,O=C(Cc1ccc(Cl)c(Cl)c1)N1CCc2occc2C1CN1CCCC1 (stereo unspecified),30
9,O=C(Cc1ccc(Cl)c(Cl)c1)N1CCc2occc2C1CN1CC=CCC1 (stereo unspecified),4
10,O=C1CCN(CC2c3ccoc3CCN2C(=O)Cc2ccc(Cl)c(Cl)c2)C1 (stereo unspecified),19
11,O=C(Cc1ccc(Cl)c(Cl)c1)N1CCc2occc2[C@H]1CN1CC[C@@H](O)C1,30
